{"data": "Published values collected from several papers", "PSMB8": "Proteasome subunit beta type-8 (PSMB8, Homo sapiens, UniProt P28062)", "Mc1r": "Melanocyte-stimulating hormone receptor (Mc1r, Mus musculus, UniProt Q01727)", "note": "Protocols differ between the studies behind these lines. pEC50, pIC50, pKd, pKi: −log10 of the molar value."}
{"SMILES": "CCOc1ccc2c(-c3cc(C)nc(Nc4cc(OC)cc(C(F)(F)F)c4)n3)cnn2n1", "target": "Homeodomain-interacting protein kinase 2 (HIPK2, Homo sapiens, UniProt Q9H2X6)", "test": "enzyme activity, inhibitor", "endpoint": "pIC50", "result": "< 5.00"}
{"SMILES": "Cc1ncc(C(=O)N[C@@H](CCC2CCCCC2)C(=O)N[C@@H](CC(C)C)C(=O)N[C@H](/C=C/S(C)(=O)=O)Cc2ccc(CN)cc2)s1", "target": "PSMB8", "test": "enzyme activity, inhibitor", "setting": "lysate", "endpoint": "pIC50", "result": 6.39}
{"SMILES": "CN1CCN(c2ccc(Nc3ncc4cc(C#N)c(=O)n(C5CCCC5)c4n3)cc2)CC1", "target": "Ephrin type-A receptor 1 (EPHA1, Homo sapiens, UniProt P21709)", "test": "enzyme activity, inhibitor", "endpoint": "pIC50", "result": 7.24}
{"SMILES": "CC1=C(/C=C/C(C)=C/C=C/C(C)=C/C=O)C(C)(C)CCC1", "target": "Cellular retinoic acid-binding protein 2 (CRABP2, Homo sapiens, UniProt P29373, R133K/Y135F)", "test": "binding, fluorescence", "endpoint": "pKd", "result": 6.92}
{"SMILES": "CSCC[C@H](NC(=O)[C@@H](NC(=O)[C@@H](N)Cc1ccc(O)cc1)C(C)C)C(=O)NCC(=O)N[C@@H](Cc1c[nH]cn1)C(=O)N[C@@H](Cc1ccccc1)C(=O)N[C@@H](CCCNC(=N)N)C(=O)N[C@@H](Cc1c[nH]c2ccccc12)C(=O)N[C@@H](CC(=O)O)C(=O)O", "target": "Mc1r", "test": "reporter gene, agonist", "endpoint": "pEC50", "result": 6.37}
{"SMILES": "CC[C@H](C)[C@H](NC(=O)[C@H](CO)NC(=O)[C@H](Cc1ccc(O)cc1)NC(=O)[C@H](CC(=O)O)NC(=O)[C@H](CO)NC(=O)[C@@H](NC(=O)[C@H](Cc1ccccc1)NC(=O)[C@@H](NC(=O)CNC(=O)[C@H](CCC(=O)O)NC(=O)[C@H](C)NC(=O)[C@@H](N)Cc1ccc(O)cc1)[C@@H](C)O)[C@@H](C)CC)C(=O)N[C@@H](C)C(=O)N[C@@H](CCSC)C(=O)N[C@@H](CC(=O)O)C(=O)N[C@@H](CCCCN)C(=O)N[C@H](C(=O)N[C@@H](Cc1c[nH]cn1)C(=O)N[C@@H](CCC(N)=O)C(=O)N[C@@H](CCC(N)=O)C(=O)N[C@@H](CC(=O)O)C(=O)N[C@@H](Cc1ccccc1)C(=O)N[C@H](C(=O)N[C@@H](CC(N)=O)C(=O)N[C@@H](Cc1c[nH]c2ccccc12)C(=O)N[C@@H](CC(C)C)C(=O)N[C@@H](CC(C)C)C(=O)N[C@@H](C)C(=O)N[C@@H](CCC(N)=O)C(=O)N[C@@H](CCCCN)C(=O)NCC(=O)N[C@@H](CCCCN)C(=O)N[C@@H](CCCCN)C(=O)N[C@@H](CC(N)=O)C(=O)N[C@@H](CC(=O)O)C(=O)N[C@@H](Cc1c[nH]c2ccccc12)C(=O)N[C@@H](CCCCN)C(=O)N[C@@H](Cc1c[nH]cn1)C(=O)N[C@@H](CC(N)=O)C(=O)N[C@H](C(=O)N[C@H](C(=O)N[C@@H](CCC(N)=O)C(=O)O)[C@@H](C)O)[C@@H](C)CC)C(C)C)[C@@H](C)CC", "target": "Glucagon receptor (GCGR, Homo sapiens, UniProt P47871)", "test": "reporter gene, agonist, luciferase", "endpoint": "pEC50", "result": 6.30}
{"SMILES": "CCCCN1CCC(COC(=O)c2ccc(N)c(OCF)c2)CC1", "target": "Muscarinic acetylcholine receptor M3 (CHRM3, Homo sapiens, UniProt P20309)", "test": "cell-free assay, radioligand", "endpoint": "pKi", "result": 5.86}
{"SMILES": "CSCC[C@H](NC(=O)[C@@H](NC(=O)[C@@H](N)Cc1ccc(O)cc1)C(C)C)C(=O)NCC(=O)O", "target": "Mc1r", "test": "reporter gene, agonist", "endpoint": "pEC50", "result": "< 4.00"}
{"SMILES": "CC(C)C[C@H](NC(=O)CN1CCOCC1)C(=O)N[C@@H](CC(C)C)C(=O)N[C@H](/C=C/S(C)(=O)=O)Cc1ccc(CN)cc1", "target": "PSMB8", "test": "enzyme activity, inhibitor", "setting": "lysate", "endpoint": "pIC50", "result": "< 5.00"}
{"SMILES": "CCCC[C@H](NC(=O)[C@@H](NC(=O)[C@@H](N)Cc1ccc(O)cc1)C(C)C)C(=O)NCC(=O)N[C@@H](Cc1c[nH]cn1)C(=O)N[C@@H](Cc1ccccc1)C(=O)N[C@@H](CCCN=C(N)N)C(=O)N[C@@H](Cc1c[nH]c2ccccc12)C(=O)N[C@@H](CC(=O)O)C(=O)N[C@@H](CCCN=C(N)N)C(=O)N[C@@H](Cc1ccccc1)C(=O)NCC(=O)O", "target": "Mc1r", "test": "reporter gene, agonist", "endpoint": "pEC50", "result": 6.41}
{"SMILES": "Cc1ncc(C(=O)N[C@@H](CC2CCC3CCCCC3C2)C(=O)N[C@@H](CC(C)C)C(=O)N[C@H](/C=C/S(C)(=O)=O)Cc2ccc(CN)cc2)s1 (stereo partly shown)", "target": "PSMB8", "test": "enzyme activity, inhibitor", "setting": "lysate", "endpoint": "pIC50", "result": "< 5.00"}
{"SMILES": "CSCC[C@H](NC(=O)[C@@H](NC(=O)[C@@H](N)Cc1ccc(O)cc1)C(C)C)C(=O)NCC(=O)N[C@@H](Cc1c[nH]cn1)C(=O)N[C@@H](Cc1ccccc1)C(=O)N[C@@H](CCCNC(=N)N)C(=O)N[C@@H](Cc1c[nH]c2ccccc12)C(=O)O", "target": "Mc1r", "test": "reporter gene, agonist", "endpoint": "pEC50", "result": 5.54}
{"SMILES": "CC(C)C[C@H](NC(=O)[C@H](Cc1ccccc1)N=[N+]=[N-])C(=O)N[C@@H](CC(F)(F)F)C(=O)N[C@H](/C=C/S(C)(=O)=O)Cc1ccc(CN)cc1", "target": "PSMB8", "test": "enzyme activity, inhibitor", "setting": "lysate", "endpoint": "pIC50", "result": 5.74}
